From ChEMBL document CHEMBL4251593, “Nontoxic combretafuranone analogues with high in vitro antibacterial activity” (Eur J Med Chem, 2018)
Values after ≈ are worked out from the molar mass of the structure shown.

Legend:
TERT-RPE1 [1] = assay: Cytotoxicity against human RPE1 cells assessed as reduction in cell viability after 48 hrs by ATPlite-based luminescent assay; settings: RPE-1, 48 h
How it was run: (§1)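 Cells were grown […] with 10% FBS, glutamax, NEAA and pen/strep at 37 °C, 5% CO2. Media were DMEM for RPE-1, HepG2 and BJ (BJ plus 10 ng/ml bFGF), F-12K for PC3, and IMDM for K562/HL-60. Cells were seeded at 500 per well and dosed from DMSO at 12 concentrations, 40 µM to 1 nM, in triplicate. After 48 h, intracellular ATP was read by luminescence. ED50 was obtained by variable-slope nonlinear regression.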

Klebsiella pneumoniae [2] = assay: Antibacterial activity against Klebsiella pneumoniae HK14368/08 clinical isolate after 48 hrs by microdilution assay; format: functional; settings: HK14368/08, 48 h
HL-60 [3] = assay: Induction of apoptosis in human HL60 cells assessed as caspase 3/7 activity after 24 hrs by caspase-glo luminescent assay; format: cell-based; settings: HL-60, 24 h
How it was run: (§2)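 Cells were seeded at 500 per well in their growth media and exposed to 12 concentrations from 40 µM to 1 nM, delivered from DMSO, in triplicate. After 24 h, caspase-3/7 activity was read by Caspase-Glo luminescence. Data were normalized and ED50 was fitted by variable-slope nonlinear regression.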

Klebsiella pneumoniae [4] = assay: Antibacterial activity against Klebsiella pneumoniae HK14368/08 clinical isolate after 24 hrs by microdilution assay; format: functional; settings: HK14368/08, 24 h
MCF7 = assay: Cytotoxicity against human MCF7 cells assessed as reduction in cell viability after 48 hrs by ATPlite-based luminescent assay; settings: MCF7, 48 h
Enterococcus sp. [5] = assay: Antibacterial activity against Enterococcus sp. HK14365/08 clinical isolate after 24 hrs by microdilution assay; format: functional; settings: HK14365/08, 24 h
Staphylococcus aureus [6] = assay: Antibacterial activity against methicillin-resistant Staphylococcus aureus HK5996/08 clinical isolate after 48 hrs by microdilution assay; format: functional; settings: HK5996/08, 48 h
Enterococcus sp. [7] = assay: Antibacterial activity against Enterococcus sp. HK14365/08 clinical isolate after 48 hrs by microdilution assay; format: functional; settings: HK14365/08, 48 h
TERT-RPE1 [8] = assay: Induction of apoptosis in human RPE1 cells assessed as caspase 3/7 activity after 24 hrs by caspase-glo luminescent assay; format: cell-based; settings: RPE-1, 24 h; how it was run: as §2
K562 [9] = assay: Induction of apoptosis in human K562 cells assessed as caspase 3/7 activity after 24 hrs by caspase-glo luminescent assay; format: cell-based; settings: K562, 24 h; how it was run: as §2
K562 [10] = assay: Cytotoxicity against human K562 cells assessed as reduction in cell viability after 48 hrs by ATPlite-based luminescent assay; settings: K562, 48 h; how it was run: as §1
Staphylococcus aureus [11] = assay: Antibacterial activity against Staphylococcus aureus ATCC 6538 after 24 hrs by microdilution assay; format: functional; settings: ATCC 6538, 24 h
BJ = assay: Cytotoxicity against human BJ cells assessed as reduction in cell viability after 48 hrs by ATPlite-based luminescent assay; how it was run: as §1
Klebsiella pneumoniae [12] = assay: Antibacterial activity against Klebsiella pneumoniae HK11750/08 clinical isolate after 48 hrs by microdilution assay; format: functional; settings: HK11750/08, 48 h
HepG2 [13] = assay: Cytotoxicity against human HepG2 cells assessed as reduction in cell viability after 48 hrs by ATPlite-based luminescent assay; settings: HepG2, 48 h; how it was run: as §1
PC-3 [14] = assay: Cytotoxicity against human PC3 cells assessed as reduction in cell viability after 48 hrs by ATPlite-based luminescent assay; settings: PC-3, 48 h; how it was run: as §1
Staphylococcus aureus [15] = assay: Antibacterial activity against methicillin-resistant Staphylococcus aureus HK5996/08 clinical isolate after 24 hrs by microdilution assay; format: functional; settings: HK5996/08, 24 h
HL-60 [16] = assay: Cytotoxicity against human HL60 cells assessed as reduction in cell viability after 48 hrs by ATPlite-based luminescent assay; settings: HL-60, 48 h; how it was run: as §1
Escherichia coli [17] = assay: Antibacterial activity against Escherichia coli ATCC 8739 after 24 hrs by microdilution assay; format: functional; settings: ATCC 8739, 24 h
How it was run: (§3)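 Broth microdilution in Mueller-Hinton medium buffered to pH 7.4 (±0.2), with DMSO as diluent at no more than 2% final. Compounds were tested as 2-fold serial dilutions from 2000 to 0.488 µmol/l. The inoculum was 0.5 McFarland (1.5×10^8 cfu/ml). Plates were held at 37 °C and read visually at 24 and 48 h. MIC was taken as 95% growth inhibition versus control, determined twice in duplicate.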

Pseudomonas aeruginosa [18] = assay: Antibacterial activity against Pseudomonas aeruginosa ATCC 9027 after 24 hrs by microdilution assay; format: functional; settings: ATCC 9027, 24 h; how it was run: as §3
Staphylococcus aureus [19] = assay: Antibacterial activity against Staphylococcus aureus ATCC 6538 after 48 hrs by microdilution assay; format: functional; settings: ATCC 6538, 48 h
[20] = system: Staphylococcus epidermidis; assay: Antibacterial activity against Staphylococcus epidermidis HK6966/08 clinical isolate after 48 hrs by microdilution assay; format: functional; settings: HK6966/08, 48 h
Klebsiella pneumoniae [21] = assay: Antibacterial activity against Klebsiella pneumoniae HK11750/08 clinical isolate after 24 hrs by microdilution assay; format: functional; settings: HK11750/08, 24 h
PC-3 [22] = assay: Induction of apoptosis in human PC3 cells assessed as caspase 3/7 activity after 24 hrs by caspase-glo luminescent assay; format: cell-based; settings: PC-3, 24 h; how it was run: as §2
Pseudomonas aeruginosa [23] = assay: Antibacterial activity against Pseudomonas aeruginosa ATCC 9027 after 48 hrs by microdilution assay; format: functional; settings: ATCC 9027, 48 h; how it was run: as §3
Escherichia coli [24] = assay: Antibacterial activity against Escherichia coli ATCC 8739 after 48 hrs by microdilution assay; format: functional; settings: ATCC 8739, 48 h; how it was run: as §3
HepG2 [25] = assay: Induction of apoptosis in human HepG2 cells assessed as caspase 3/7 activity after 24 hrs by caspase-glo luminescent assay; format: cell-based; settings: HepG2, 24 h; how it was run: as §2
[26] = system: Staphylococcus epidermidis; assay: Antibacterial activity against Staphylococcus epidermidis HK6966/08 clinical isolate after 24 hrs by microdilution assay; format: functional; settings: HK6966/08, 24 h

SMILES	IC50 (TERT-RPE1 [1]) [µM]	MIC95 (Klebsiella pneumoniae [2]) [µM]	IC50 (HL-60 [3]) [µM]	MIC95 (Klebsiella pneumoniae [4]) [µM]	IC50 (MCF7) [µM]	MIC95 (Enterococcus sp. [5]) [µM]	MIC95 (Staphylococcus aureus [6]) [µM]	MIC95 (Enterococcus sp. [7]) [µM]	IC50 (TERT-RPE1 [8]) [µM]	IC50 (K562 [9]) [µM]	IC50 (K562 [10]) [µM]	MIC95 (Staphylococcus aureus [11]) [µM]	IC50 (BJ) [µM]	MIC95 (Klebsiella pneumoniae [12]) [µM]	IC50 (HepG2 [13]) [µM]	IC50 (PC-3 [14]) [µM]	MIC95 (Staphylococcus aureus [15]) [µM]	IC50 (HL-60 [16]) [µM]	MIC95 (Escherichia coli [17]) [µM]	MIC95 (Pseudomonas aeruginosa [18]) [µM]	further results
COc1ccc(C2=C(c3c(Cl)cccc3Cl)C(=O)OC2)cc1	> 40	> 500	12.5	> 500	> 40	> 500	> 500	> 500	> 40	16.2	14.4	62.5 (≈ 20.9 µg/mL)	> 40	> 500	> 40	> 40	> 500	15.1	> 500	> 500	MIC95 (Staphylococcus aureus [19]): 125 µM (≈ 41.9 µg/mL); MIC95 [20]: 250 µM (≈ 83.8 µg/mL); MIC95 (Klebsiella pneumoniae [21]): > 500 µM; IC50 (PC-3 [22]): > 40 µM; MIC95 (Pseudomonas aeruginosa [23]): > 500 µM; MIC95 (Escherichia coli [24]): > 500 µM; IC50 (HepG2 [25]): > 40 µM; MIC95 [26]: 125 µM (≈ 41.9 µg/mL)
O=C1OCC(c2ccccc2)=C1c1cccc(C(F)(F)F)c1	> 40	> 500	> 40	> 500	> 40	> 500	62.5 (≈ 19 µg/mL)	> 500	> 40	> 40	> 40	15.6 (≈ 4.75 µg/mL)	> 40	> 500	> 40	> 40	62.5 (≈ 19 µg/mL)	> 40	> 500	> 500	MIC95 (Staphylococcus aureus [19]): 15.6 µM (≈ 4.75 µg/mL); MIC95 [20]: 31.2 µM (≈ 9.51 µg/mL); MIC95 (Klebsiella pneumoniae [21]): > 500 µM; IC50 (PC-3 [22]): > 40 µM; MIC95 (Pseudomonas aeruginosa [23]): > 500 µM; MIC95 (Escherichia coli [24]): > 500 µM; IC50 (HepG2 [25]): > 40 µM; MIC95 [26]: 31.2 µM (≈ 9.51 µg/mL)
COc1ccc(C2=C(c3ccc(S(C)(=O)=O)cc3)COC2=O)cc1	> 40	> 500	> 40	> 500	> 40	> 500	> 500	> 500	> 40	> 40	> 40	> 500	> 40	> 500	> 40	> 40	> 500	> 40	> 500	> 500	MIC95 (Staphylococcus aureus [19]): > 500 µM; MIC95 [20]: > 500 µM; MIC95 (Klebsiella pneumoniae [21]): > 500 µM; IC50 (PC-3 [22]): > 40 µM; MIC95 (Pseudomonas aeruginosa [23]): > 500 µM; MIC95 (Escherichia coli [24]): > 500 µM; IC50 (HepG2 [25]): > 40 µM; MIC95 [26]: > 500 µM
Cc1ccc(C2=C(c3ccc(Br)cc3)C(=O)OC2)cc1	0.97	> 1000	2.77	> 1000	14.8	> 1000	62.5 (≈ 20.6 µg/mL)	> 1000	8.16	0.29	0.3	7.81 (≈ 2.57 µg/mL)	> 40	> 1000	> 40	> 40	62.5 (≈ 20.6 µg/mL)	0.65	> 1000	> 1000	MIC95 (Staphylococcus aureus [19]): 15.6 µM (≈ 5.14 µg/mL); MIC95 [20]: 31.2 µM (≈ 10.3 µg/mL); MIC95 (Klebsiella pneumoniae [21]): > 1000 µM; IC50 (PC-3 [22]): > 40 µM; MIC95 (Pseudomonas aeruginosa [23]): > 1000 µM; MIC95 (Escherichia coli [24]): > 1000 µM; IC50 (HepG2 [25]): > 40 µM; MIC95 [26]: 15.6 µM (≈ 5.14 µg/mL)
